Source: ChEMBL document CHEMBL4706768, “Discovery of Potent, Selective Triazolothiadiazole-Containing c-Met Inhibitors” (ACS Med Chem Lett, 2021)

Assays:
[1] = molecular target: T1, Hepatocyte growth factor receptor (Homo sapiens, UniProt P08581); experiment: Inhibition of c-MET in human SNU-5 cells measured after 6 hrs by steady-glo luciferase reporter gene assay; assay type: cell-based
Homo sapiens = species on record: Homo sapiens; experiment: Selectivity ratio of IC50 for inhibition of recombinant human N-terminal GST/His-tagged PDE3A (669 to 1141 residues) expressed in baculovirus infected Sf9 insect cells to IC50 for inhibition of c-MET in human SNU-5 cells
[2] = molecular target: T1, Hepatocyte growth factor receptor; experiment: Inhibition of c-Met (unknown origin) using poly Glu-Tyr as substrate preincubated for 10 mins followed by ATP addition by phosphoenolpyruvate/pyruvate kinase/lactate dehydrogenase coupled radiometric assay
[3] = molecular target: cGMP-inhibited 3',5'-cyclic phosphodiesterase 3A (Homo sapiens, UniProt Q14432); experiment: Inhibition of recombinant human N-terminal GST/His-tagged PDE3A (669 to 1141 residues) expressed in baculovirus infected Sf9 insect cells using iFL-cAMP as substrate preincubated for 15 mins followed by substrate addition and measured after 40 mins by fluorescence assay
[4] = Stability in rat hepatocytes after 30 mins; assay type: ADME, cell-based, Hepatocyte; settings: read-out: Stabilty
[5] = Stability in rat liver microsomes after 30 mins
[6] = Stability in human liver microsomes after 30 mins
[7] = Unbound intrinsic clearance in mouse hepatocytes assessed per million cells; assay type: ADME, cell-based, Hepatocyte
[8] = Unbound intrinsic clearance in human hepatocytes assessed per million cells; assay type: ADME, cell-based, Hepatocyte
[9] = Clearance in rat at 1 mg/kg, iv; assay type: ADME, organism-based; settings: in vivo
[10] = Half life in rat at 1 mg/kg, iv; assay type: ADME, organism-based; settings: in vivo
[11] = Clearance in monkey at 0.9 mg/kg, iv; assay type: ADME, organism-based, Macaca mulatta; settings: rhesus monkey, in vivo
[12] = Oral bioavailability in dog at 12 mg/kg; assay type: ADME, organism-based, Canis lupus familiaris; settings: in vivo
Procedure, shortened: (§1)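 For dogs, dosing was IV 0.8 mpk or PO 12 mpk, the oral formulation being 30% PG/10% Solutol/1% HPMC-AS. IV and PO parameters were obtained from the corresponding arms.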

[13] = Volume of distribution at steady state in monkey at 0.9 mg/kg, iv; assay type: ADME, organism-based, Macaca mulatta; settings: rhesus monkey, in vivo, read-out: Vdss
[14] = Volume of distribution at steady state in rat at 0.9 mg/kg, iv; assay type: ADME, organism-based; settings: in vivo, read-out: Vdss
Procedure, shortened: (§2)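 Rats received IV 0.9 mpk or PO 2.6 mpk, the oral dose formulated in 0.5% MC/0.1% Tween 80. PK parameters were derived from the IV and PO dosing arms.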

[15] = Half life in mouse at 0.8 mg/kg, iv; assay type: ADME, organism-based; settings: in vivo
Procedure, shortened: (§3)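 Mice received IV 0.8 mpk or PO 13 mpk, the oral dose in 0.5% MC/0.1% Tween 80 vehicle. Parameters came from the respective IV or PO dosing.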

SNU-5 [16] = experiment: Antitumor activity against human SNU-5 cells xenografted in SCID mouse assessed as tumor growth at 10 mg/kg qd measured 38 days post tumor implantation relative to control; assay type: functional
Procedure, shortened: (§4)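 SCID mice carrying SNU-5 tumors were dosed at 3, 10 or 30 mpk. Tumor growth was compared with untreated controls as T/C. Body weight was followed through the dosing regimen.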

[17] = AUC in dog at 12 mg/kg, po; assay type: ADME, organism-based, Canis lupus familiaris; set-up: dose 12 mg/kg; settings: in vivo; procedure, shortened: as §1
SNU-5 [18] = experiment: Antitumor activity against human SNU-5 cells xenografted in SCID mouse assessed as tumor regression at 30 mg/kg qd measured 38 days post tumor implantation relative to control; assay type: functional; procedure, shortened: as §4
[19] = Volume of distribution at steady state in mouse at 0.8 mg/kg, iv; assay type: ADME, organism-based; settings: in vivo, read-out: Vdss; procedure, shortened: as §3
[20] = Volume of distribution at steady state in dog at 0.8 mg/kg, iv; assay type: ADME, organism-based, Canis lupus familiaris; settings: in vivo, read-out: Vdss; procedure, shortened: as §1
[21] = Oral bioavailability in rat at 2.6 mg/kg; assay type: ADME, organism-based; settings: in vivo; procedure, shortened: as §2
[22] = Clearance in mouse at 0.8 mg/kg, iv; assay type: ADME, organism-based; settings: in vivo; procedure, shortened: as §3
[23] = Toxicity in human SNU-5 cells xenografted SCID mouse assessed as body weight loss at 30 mg/kg qd; assay type: organism-based; settings: in vivo; procedure, shortened: as §4
[24] = Cmax in mouse at 13 mg/kg, po; assay type: ADME, organism-based; set-up: route oral, dose 13 mg/kg; settings: in vivo; procedure, shortened: as §3
[25] = Half life in rat at 0.9 mg/kg, iv; assay type: ADME, organism-based; settings: in vivo; procedure, shortened: as §2
[26] = Cmax in dog at 12 mg/kg, po; assay type: ADME, organism-based, Canis lupus familiaris; set-up: route oral, dose 12 mg/kg; settings: in vivo; procedure, shortened: as §1
[27] = Oral bioavailability in mouse at 13 mg/kg; assay type: ADME, organism-based; settings: in vivo; procedure, shortened: as §3
[28] = AUC in rat at 2.6 mg/kg, po; assay type: ADME, organism-based; set-up: dose 2.6 mg/kg; settings: in vivo; procedure, shortened: as §2
[29] = Half life in dog at 0.8 mg/kg, iv; assay type: ADME, organism-based, Canis lupus familiaris; settings: in vivo; procedure, shortened: as §1
[30] = AUC in mouse at 13 mg/kg, po; assay type: ADME, organism-based; set-up: dose 13 mg/kg; settings: in vivo; procedure, shortened: as §3
[31] = Cmax in rat at 2.6 mg/kg, po; assay type: ADME, organism-based; set-up: route oral, dose 2.6 mg/kg; settings: in vivo; procedure, shortened: as §2
SNU-5 [32] = experiment: Antitumor activity against human SNU-5 cells xenografted in SCID mouse assessed as tumor growth at 3 mg/kg qd measured 38 days post tumor implantation relative to control; assay type: functional; procedure, shortened: as §4
SNU-5 [33] = experiment: Antitumor activity against human SNU-5 cells xenografted in SCID mouse assessed as tumor regression measured 38 days post tumor implantation; assay type: functional; procedure, shortened: as §4
[34] = Clearance in rat at 0.9 mg/kg, iv; assay type: ADME, organism-based; settings: in vivo; procedure, shortened: as §2
[35] = Half life in monkey at 0.9 mg/kg, iv; assay type: ADME, organism-based, Macaca mulatta; settings: rhesus monkey, in vivo
[36] = Clearance in dog at 0.8 mg/kg, iv; assay type: ADME, organism-based, Canis lupus familiaris; settings: in vivo; procedure, shortened: as §1

Chain of cGMP-inhibited 3',5'-cyclic phosphodiesterase 3A (Q14432 whole entry, the tested form may be a part): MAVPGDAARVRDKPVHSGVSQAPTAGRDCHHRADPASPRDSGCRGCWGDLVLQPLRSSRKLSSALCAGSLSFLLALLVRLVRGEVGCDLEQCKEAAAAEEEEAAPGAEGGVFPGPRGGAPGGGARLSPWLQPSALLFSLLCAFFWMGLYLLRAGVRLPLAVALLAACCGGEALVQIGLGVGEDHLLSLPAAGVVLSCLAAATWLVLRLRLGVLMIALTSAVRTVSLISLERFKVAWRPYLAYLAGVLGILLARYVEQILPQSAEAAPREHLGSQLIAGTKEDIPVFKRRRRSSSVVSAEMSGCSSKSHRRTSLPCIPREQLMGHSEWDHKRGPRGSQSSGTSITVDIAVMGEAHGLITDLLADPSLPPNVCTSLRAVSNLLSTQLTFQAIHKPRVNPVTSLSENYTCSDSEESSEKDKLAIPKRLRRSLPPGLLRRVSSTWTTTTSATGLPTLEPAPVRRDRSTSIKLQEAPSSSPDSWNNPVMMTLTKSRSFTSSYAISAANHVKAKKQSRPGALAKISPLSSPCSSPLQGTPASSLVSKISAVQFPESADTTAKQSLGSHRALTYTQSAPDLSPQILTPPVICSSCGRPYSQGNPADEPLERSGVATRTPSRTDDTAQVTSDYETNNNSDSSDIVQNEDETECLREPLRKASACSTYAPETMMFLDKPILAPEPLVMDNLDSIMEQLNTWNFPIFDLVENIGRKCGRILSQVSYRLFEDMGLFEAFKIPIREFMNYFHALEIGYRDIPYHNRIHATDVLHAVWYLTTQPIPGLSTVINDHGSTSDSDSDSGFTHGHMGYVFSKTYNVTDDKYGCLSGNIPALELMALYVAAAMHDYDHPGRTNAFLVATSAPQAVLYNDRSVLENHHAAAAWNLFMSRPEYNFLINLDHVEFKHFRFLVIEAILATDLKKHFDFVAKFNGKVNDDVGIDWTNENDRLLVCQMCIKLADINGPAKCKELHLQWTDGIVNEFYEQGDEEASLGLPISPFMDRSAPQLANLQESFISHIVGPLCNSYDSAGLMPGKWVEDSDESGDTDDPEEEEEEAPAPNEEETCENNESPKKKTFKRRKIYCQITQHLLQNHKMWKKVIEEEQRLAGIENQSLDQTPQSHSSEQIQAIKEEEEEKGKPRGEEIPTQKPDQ
T1 sequence (P08581 whole entry, the tested form may be a part): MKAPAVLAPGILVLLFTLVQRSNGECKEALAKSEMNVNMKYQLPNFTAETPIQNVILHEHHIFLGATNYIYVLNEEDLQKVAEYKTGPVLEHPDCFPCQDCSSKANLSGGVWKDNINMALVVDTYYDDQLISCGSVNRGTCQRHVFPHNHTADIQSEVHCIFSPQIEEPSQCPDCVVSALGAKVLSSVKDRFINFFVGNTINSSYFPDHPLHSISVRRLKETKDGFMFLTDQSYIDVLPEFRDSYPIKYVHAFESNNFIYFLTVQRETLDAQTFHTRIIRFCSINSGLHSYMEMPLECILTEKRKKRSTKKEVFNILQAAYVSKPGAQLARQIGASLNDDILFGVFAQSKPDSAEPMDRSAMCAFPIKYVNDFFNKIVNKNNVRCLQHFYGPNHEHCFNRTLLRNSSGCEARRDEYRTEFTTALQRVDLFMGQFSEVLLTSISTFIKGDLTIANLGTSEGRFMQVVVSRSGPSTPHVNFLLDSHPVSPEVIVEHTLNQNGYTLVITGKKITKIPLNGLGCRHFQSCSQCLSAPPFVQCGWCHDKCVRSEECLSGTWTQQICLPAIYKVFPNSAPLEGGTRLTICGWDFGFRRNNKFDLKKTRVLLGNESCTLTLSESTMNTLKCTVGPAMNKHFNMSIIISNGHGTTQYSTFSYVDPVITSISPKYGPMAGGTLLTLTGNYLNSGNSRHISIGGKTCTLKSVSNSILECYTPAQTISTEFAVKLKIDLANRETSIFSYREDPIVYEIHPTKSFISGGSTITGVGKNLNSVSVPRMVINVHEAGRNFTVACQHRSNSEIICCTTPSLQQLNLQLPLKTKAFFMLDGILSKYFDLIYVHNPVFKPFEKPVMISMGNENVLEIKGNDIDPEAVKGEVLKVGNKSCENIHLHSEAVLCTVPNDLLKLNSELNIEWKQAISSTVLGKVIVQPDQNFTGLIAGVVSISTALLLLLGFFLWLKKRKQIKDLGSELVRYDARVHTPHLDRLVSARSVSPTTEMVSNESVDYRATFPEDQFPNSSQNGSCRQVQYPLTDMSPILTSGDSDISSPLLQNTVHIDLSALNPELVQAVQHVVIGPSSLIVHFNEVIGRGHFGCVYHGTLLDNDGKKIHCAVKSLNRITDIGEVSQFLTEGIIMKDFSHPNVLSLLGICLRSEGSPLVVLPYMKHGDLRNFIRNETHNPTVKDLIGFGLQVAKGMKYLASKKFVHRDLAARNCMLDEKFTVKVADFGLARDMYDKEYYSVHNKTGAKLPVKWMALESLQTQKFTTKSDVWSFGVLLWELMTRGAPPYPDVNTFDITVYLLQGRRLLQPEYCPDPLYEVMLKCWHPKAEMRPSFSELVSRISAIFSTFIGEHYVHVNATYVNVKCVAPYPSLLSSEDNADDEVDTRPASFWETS

`C[C@@H](c1ccc2ncccc2c1)c1nnc2sc(Nc3cnn(C)c3)nn12` showed an IC50 [1] of 5 nM, a Ratio IC50 (Homo sapiens) of 600 and a Ki [2] of 20 nM. For the same compound, the IC50 [3] was 3000 nM.

Compound `Oc1ccc(Cc2nnc3sc(Nc4cccc(Cl)c4)nn23)cc1F` has a remaining at 0.5 h [4] of 56%.

In the case of `Cc1nn(C)cc1-c1nn2c([C@@H](C)c3ccc4ncccc4c3)nnc2s1`, the IC50 [1] is reported as 3 nM, the Ratio IC50 (Homo sapiens) is reported as 33 and the IC50 [3] is reported as 100 nM.

For `Oc1ccc(Cc2nnc3n2N=C(c2ccc(F)cc2)CS3)cc1`, the remaining at 0.5 h [5] was 2.6% and the remaining at 0.5 h [6] was 73%.

`Clc1cccc(Nc2nn3c(Cn4ccc5ncccc54)nnc3s2)c1` gave a remaining at 0.5 h [4] of 60%.

For `Oc1cccc(Cc2nnc3sc(Nc4cccc(Cl)c4)nn23)c1`, the remaining at 0.5 h [4] was 55%.

With `Clc1cccc(Nc2nn3c(Cc4ccc5c(c4)OCO5)nnc3s2)c1` the remaining at 0.5 h [4] was 64%.

`Clc1cccc(Nc2nn3c(Cc4ccc5ncccc5c4)nnc3s2)c1` gave a remaining at 0.5 h [4] of 45%.

`Oc1ccc(Cn2cnc3ncc(-c4ccc(F)cc4)nc32)cc1` showed a remaining at 0.5 h [5] of 56% and a remaining at 0.5 h [6] of 51%.

Work on `Oc1ccc(Cc2nnc3sc(Nc4ccccc4)nn23)cc1` yielded a remaining at 0.5 h [5] of 40% and a remaining at 0.5 h [6] of 68%.

`CC(c1ccc2ncccc2c1)c1nnc2sc(-c3cnn(C)c3)nn12` (racemic) showed an IC50 [1] of 30 nM, a CL free [7] of 7.4 µL/min and a Ki [2] of 50 nM. For the same compound, the CL free [8] was 3.2 µL/min.

With `Cc1nn(C)cc1-c1nn2c([C@H](C)c3ccc4ncccc4c3)nnc2s1` the IC50 [1] was 3 nM, the Ratio IC50 (Homo sapiens) was 67 and the IC50 [3] was 200 nM.

In the case of `Oc1ccc(Cc2nnc3sc(Nc4cccc(Cl)c4)nn23)cc1Cl`, the remaining at 0.5 h [4] is reported as 63%.

With `C[C@H](c1ccc2ncccc2c1)c1nnc2sc(-c3cnn(C)c3)nn12` the IC50 [1] was 84 nM, the CL free [7] was 7 µL/min and the Ratio IC50 (Homo sapiens) was 95. It also gave a Ki [2] of 240 nM, a CL free [8] of 5.8 µL/min and an IC50 [3] of 7900 nM.

In the case of `Cn1cc(-c2nn3c(Cc4ccc5ncccc5c4)nnc3s2)cn1`, the CL free [7] is reported as 6.2 µL/min, the clearance [9] is reported as 24.5 mL/min/kg and the half-life [10] is reported as 1.1 h. For the same compound, the CL free [8] was 4.8 µL/min.

In the case of `Oc1ccc(Cc2nnc3ccc(-c4ccc(F)cc4)nn23)cc1`, the remaining at 0.5 h [5] is reported as 32% and the remaining at 0.5 h [6] is reported as 50%.

Work on `Cn1cc(Nc2nn3c(C(F)(F)c4ccc5ncccc5c4)nnc3s2)cn1` yielded a clearance [11] of 23 mL/min/kg, an IC50 [1] of 4 nM and a bioavailability [12] of 66%. The Vd [13] was 1.2 L/kg, the Vd [14] was 0.7 L/kg and the half-life [15] was 1.8 h. It also gave a Ratio IC50 (Homo sapiens) of 2020, a T/C (SNU-5 [16]) of 54.2% and an AUC [17] of 9.9 µg/h/mL. For the same compound, the Activity (SNU-5 [18]) was -23.9%, the Vd [19] was 1 L/kg and the Ki [2] was 21 nM. The Vd [20] was 1.6 L/kg, the bioavailability [21] was 29% and the clearance [22] was 21 mL/min/kg. The Activity [23] was “Non-Toxic”, the Cmax [24] was 4800 ng/mL and the half-life [25] was 1.4 h. For the same compound, the Cmax [26] was 1300 ng/mL, the bioavailability [27] was 100% and the AUC [28] was 0.6 µg/h/mL. For the same compound, the half-life [29] was 3.6 h, the AUC [30] was 16 µg/h/mL and the Cmax [31] was 150 ng/mL. For the same compound, the T/C (SNU-5 [32]) was 16.6%, the Activity (SNU-5 [33]) was “Dose-dependent effect” and the clearance [34] was 25 mL/min/kg. The IC50 [3] was 8070 nM, the half-life [35] was 2 h and the clearance [36] was 14 mL/min/kg.
